In the library only some 2.3% were active in any assay of this set; here they are far more common.
MEKK3 PB1 HTS: MEKK3-MEK5 PB1 interaction, increase or decrease | Q99759 | bead-based flow cytometry, Alexa488-MEK5 binding to MEKK3; actives lie on both sides; 0 = blocked by unlabeled MEK5, 100 = vehicle | binding response (% of control), % at 10 µM | 290,000 tested, 1.4% active;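 active = binding response more than 3 SD above or below the average of its plate-row segment, actives on both sides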;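 note: Alexa488 bead fluorescence after subtracting the streptavidin-only scavenger bead signal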
MEKK2 mut-MEK5: signal of MEK5 binding to mutant human MEKK2 PB1 domain | percent response, % at 10 µM | 290,000 tested, 0.35% active | AID 1530 | bead flow cytometry, Alexa488-MEK5 binding to MEKK2 mutant; in the data active = percent response above about 24%, passing the limit was not always enough
MEKK2 WT-MEK5: raises or lowers MEK5 binding to wildtype human MEKK2 PB1 domain. Q9Y2U5. bead flow cytometry, Alexa488-MEK5 binding to MEKK2 WT; actives lie on both sides. binding response (% of control), % at 10 µM. 290,000 tested, 1.1% active. AID 1531; in the data active = binding response below about 67% or above about 130%
ABCG2 inh: human ABCG2 inhibition, ABCB1 as counter-screen; inhibition, % at 6.6 µM; 190,000 tested, 0.1% active; Q9UNQ0; AID 1325; IgMXP3 cells, JC-1 efflux, flow cytometry;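 active = inhibition above 80%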;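 note: 0% = DMSO and 100% = nicardipine control wells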
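Test system: ABCG2 IgMXP3 and barcoded ABCB1 CCRF-Adr cell mix; Schedule: cells with compound and JC-1, 10 min at 25 °C, rotating, no wash; Technique: flow cytometry of retained JC-1 fluorescence; Measure: % inhibition of efflux relative to nicardipine and DMSO; Controls: nicardipine high and DMSO low controls.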
ABCB1 inh: inhibitors of human ABCB1 transporter, ABCG2 counter-screen | CCRF-Adr cells, JC-1 efflux, flow cytometry | inhibition, % at 6.6 µM | 190,000 tested, 0.067% active; in the data active = inhibition above about 40%;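 note: 0% = vehicle and 100% = reference inhibitor; higher value means more JC-1 retained so stronger ABCB1 efflux block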
Target sequence (P08183 whole entry, looked up): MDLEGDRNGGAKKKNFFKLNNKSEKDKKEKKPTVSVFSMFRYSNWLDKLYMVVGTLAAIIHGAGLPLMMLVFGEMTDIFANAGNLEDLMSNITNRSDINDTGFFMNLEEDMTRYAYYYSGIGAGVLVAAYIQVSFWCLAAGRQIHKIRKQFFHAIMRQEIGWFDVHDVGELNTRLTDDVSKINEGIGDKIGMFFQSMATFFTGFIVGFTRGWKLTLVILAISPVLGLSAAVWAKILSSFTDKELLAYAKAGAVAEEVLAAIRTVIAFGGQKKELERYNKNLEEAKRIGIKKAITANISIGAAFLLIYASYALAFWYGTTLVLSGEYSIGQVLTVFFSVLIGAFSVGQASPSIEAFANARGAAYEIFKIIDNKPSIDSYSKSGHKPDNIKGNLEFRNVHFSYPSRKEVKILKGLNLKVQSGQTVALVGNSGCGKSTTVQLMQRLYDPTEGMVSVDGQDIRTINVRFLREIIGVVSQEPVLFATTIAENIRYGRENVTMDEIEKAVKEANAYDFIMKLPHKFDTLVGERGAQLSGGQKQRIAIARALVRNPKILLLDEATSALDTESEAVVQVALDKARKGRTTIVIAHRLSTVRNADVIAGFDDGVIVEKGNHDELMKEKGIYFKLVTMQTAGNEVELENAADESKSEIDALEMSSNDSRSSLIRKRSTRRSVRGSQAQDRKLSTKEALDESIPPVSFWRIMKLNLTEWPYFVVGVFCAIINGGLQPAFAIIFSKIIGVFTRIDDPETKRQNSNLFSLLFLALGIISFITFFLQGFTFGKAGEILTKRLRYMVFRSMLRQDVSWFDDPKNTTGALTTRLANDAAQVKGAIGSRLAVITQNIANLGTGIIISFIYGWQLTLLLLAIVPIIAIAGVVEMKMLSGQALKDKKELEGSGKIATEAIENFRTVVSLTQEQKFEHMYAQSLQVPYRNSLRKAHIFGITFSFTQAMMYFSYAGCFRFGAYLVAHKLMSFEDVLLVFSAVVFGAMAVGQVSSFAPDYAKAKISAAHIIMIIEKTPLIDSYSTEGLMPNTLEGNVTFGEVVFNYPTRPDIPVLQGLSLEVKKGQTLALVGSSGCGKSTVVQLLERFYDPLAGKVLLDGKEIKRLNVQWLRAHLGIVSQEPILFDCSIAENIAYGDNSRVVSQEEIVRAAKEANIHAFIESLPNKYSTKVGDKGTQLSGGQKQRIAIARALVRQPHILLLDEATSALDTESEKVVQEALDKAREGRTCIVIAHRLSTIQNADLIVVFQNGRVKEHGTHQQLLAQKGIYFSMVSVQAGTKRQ
MEKK2wt confirm: raises or lowers MEK5 binding to wildtype human MEKK2, retest | binding response (% of control), % at 10 µM | shares compounds with MEKK3 PB1 HTS | bead flow cytometry, Alexa488-MEK5 binding to MEKK2 WT; actives lie on both sides | 5,900 tested, 2.4% active; in the data active = binding response below about 16% or above about 210%; inactive = in between
MEKK2mut-MEK5: signal of MEK5 binding to mutant human MEKK2, retest; 5,900 tested, 2% active; shares compounds with MEKK3 PB1 HTS; percent response, % at 10 µM; bead flow cytometry, Alexa488-MEK5 binding to MEKK2 mutant; in the data active = percent response mostly above about 71%, no sharp cut-off; inactive = mostly below about 38%;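 note: higher means compound restores mutant binding toward wildtype level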
MEKK3-MEK5 inh: MEKK3-MEK5 PB1 inhibition, single concentration confirmation | shares compounds with MEKK3 PB1 HTS | bead flow cytometry, Alexa488-MEK5 binding to MEKK3; hits give low values | binding response (% of control), % at 10 µM | 5,900 tested, 1.8% active | AID 1894;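 active = binding response below 72% of control, or above a set upper limit, though filed actives all read lower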;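 note: 100% = DMSO only wells and 0% = binding blocked by excess unlabeled MEK5; lower values mean stronger disruption of MEK5 binding to MEKK3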
Active calls of the source: *; / = not tested or not shown; [ ] = remark or other dose.

SMILES	MEKK3 PB1 HTS	MEKK2 mut-MEK5	MEKK2 WT-MEK5	ABCG2 inh	ABCB1 inh	MEKK2wt confirm	MEKK2mut-MEK5	MEKK3-MEK5 inh
Cn1cnc2cc(NC(=O)COc3ccccc3)ccc21	99	-5	96	/	/	/	/	/
COc1ccccc1CNC(=O)CN(C)S(=O)(=O)c1ccc(Br)s1	100	0	95	/	/	/	/	/
COc1ccc(NC(=O)C2CCC(C)(C(=O)O)C2(C)C)cc1 (configuration not stated)	96	-4	94	1	0	/	/	/
O=C(CN(C(=O)c1csnn1)c1ccccc1F)NC1CCCCC1	97	5	101	/	/	/	/	/
OCC1(Cc2cccc(Cl)c2)CCCN(Cc2cnn(-c3ccccc3)c2)C1 (configuration not stated)	94	24	140*	1	2	130	20	103
COCc1cc(N2CCOCC2)nc(-c2ccccc2)n1	101	-2	95	0	0	/	/	/
COc1ccc(NC(=O)CS(=O)CC(=O)NC2CCCc3ccccc32)cc1 (configuration not stated)	99	0	100	1	0	/	/	/
COc1cc(NS(=O)(=O)c2csc(C(N)=O)c2)cc(OC)c1	107	7	105	/	/	/	/	/
COC(=O)c1c(-c2ccc(C(C)(C)C)cc2)csc1NC(=O)C1C2CCC(O2)C1C(=O)O (configuration not stated)	75*[inhibitor]	-1	92	-8	-1	99	-1	105
O=C(Nc1ccc(N2CCOCC2)c(Cl)c1)c1cccnc1	101	2	98	4	1	/	/	/
COc1ccccc1C1CC(=O)NC(C)=C1C(=O)OC(C)C (configuration not stated)	49*[inhibitor]	-15	54	0	0	96	-2	104
Cc1cc(C)c2sc(N(CCCN(C)C)C(=O)CN3C(=O)c4ccccc4C3=O)nc2c1	70*[inhibitor]	82*	321*	-1	1	156	37	115
CCOC(=O)NC(=O)CSc1nnnn1-c1ccc(C)cc1	2.0*[inhibitor]	-16	2.0*[inhibitor]	4	1	104	2	107
Cc1c(C(=O)N2CCN(C)CC2)oc2ccc(S(=O)(=O)N3CCOCC3)cc12	2.0*[inhibitor]	-16	2.0*[inhibitor]	4	1	98	-2	96
CC1=NN(c2ccccc2)C(=O)/C1=C/C=C/c1ccccc1	129*	-1	100	12	0	101	4	101
c1ccc(CSc2ccc(-c3ccc4c(c3)OCO4)nn2)cc1	101	10	110	0	0	/	/	/
O=C(CN1C(=O)c2ccccc2C1=O)Oc1ccc(F)cc1	105	4	106	/	/	/	/	/
Cc1ccc(-c2nn3c(C)nnc3s2)cc1NCc1c(F)cccc1Cl	50*[inhibitor]	-42	50*[inhibitor]	11	2	91	-13	97
O=C1COc2ccc(NC(=O)c3ccccc3C(=O)O)cc2N1	110	11	111	/	/	/	/	/
Cc1ccc(Nc2ncnc3c2nnn3Cc2ccccc2)cc1	132*	29	134	/	/	104	1	103
Oc1ccccc1Nc1nc(NCc2ccccc2)c2ccccc2n1	114	67*	216*	0	0	192	54	111
CCCCn1c(=S)[nH]c2ccc(N3CCOCC3)cc2c1=O	95	-6	89	3	1	/	/	/
Cc1ccc(NC(=O)c2nc[nH]c2C(=O)N[C@@H](C)C(=O)OC(C)(C)C)cc1	99	1	95	/	/	/	/	/
CCC(=O)N1CCc2cc(Br)cc(S(=O)(=O)N3CCC(C(=O)NC(C)C)CC3)c21	99	1	102	/	/	/	/	/
COc1ccc(-c2ccnc(SCC(=O)c3ccc(OC)c(OC)c3)n2)cc1	132*	0	103	9	1	99	0	103
